{"source": "ChEMBL document CHEMBL2203173", "about": "(J Med Chem, 2012)", "key": {"[1]": {"tested_on": "Mus musculus", "assay": "Toxicity in BALB/c nu/nu mouse xenografted with human DMS53 cells assessed as change in hematopoetic cells in splenic red pulp at 4 mg/kg, iv administered for 5 days a week measured after 21 days by hematoxylin and eosin staining method", "assay_type": "organism-based, DMS-53", "set-up": "dose 4 mg/kg, route intravenous", "details": "in vivo, 504 h", "summary_of_the_method": "(§1)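 DMS-53 xenografts in nude mice; dosing started at 100 mm3 tumor volume. Agents given iv via tail vein, 5 days/week for 21 days, vehicle 30% propylene glycol/saline, vehicle-treated controls. Mice sacrificed day 21. Body and organ weights and hematological indices recorded. Spleen, kidney, liver, heart, lungs and brain were stained with H&E, Perls' and Gomori Trichrome and read by an independent veterinary pathologist.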"}, "[2]": {"tested_on": "Mus musculus", "assay": "Toxicity in BALB/c nu/nu mouse xenografted with human DMS53 cells assessed as vacuolation at 8 mg/kg, iv administered for 5 days a week measured after 21 days by hematoxylin and eosin staining method", "assay_type": "organism-based, DMS-53", "set-up": "dose 8 mg/kg, route intravenous", "details": "in vivo, 504 h", "summary_of_the_method": "(§2)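 Nude mice with DMS-53 xenografts dosed by tail-vein iv injection in 30% propylene glycol/saline, starting at 100 mm3 tumour volume, 5 days/week for 21 days. Spleen, kidney, liver, heart, lungs and brain were stained with H&E, Perls' (Fe loading) and Gomori Trichrome (fibrosis) by standard methods, and an independent veterinary pathologist examined them.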"}, "[3]": {"tested_on": "Mus musculus", "assay": "Toxicity in BALB/c nu/nu mouse xenografted with human DMS53 cells assessed as change in hematopoetic cells in splenic red pulp at 8 mg/kg, iv administered for 5 days a week measured after 21 days by hematoxylin and eosin staining method", "assay_type": "organism-based, DMS-53", "set-up": "dose 8 mg/kg, route intravenous", "details": "in vivo, 504 h", "summary_of_the_method": "as §1"}, "[4]": {"tested_on": "Mus musculus", "assay": "Toxicity in BALB/c nu/nu mouse xenografted with human DMS53 cells assessed as cardiac fibrosis at 8 mg/kg, iv administered for 5 days a week measured after 21 days by […]", "assay_type": "organism-based, Heart, DMS-53", "set-up": "dose 8 mg/kg, route intravenous", "details": "in vivo, 504 h", "summary_of_the_method": "(§3)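 DMS-53 xenograft nude mice given agents iv by tail vein 5 days/week in 30% propylene glycol/saline for 21 days. At sacrifice, heart sections were stained with Gomori Trichrome to detect fibrosis. Spleen, kidney, liver, heart, lungs and brain were also stained with H&E and Perls' and examined by an independent veterinary pathologist.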"}, "[5]": {"tested_on": "Mus musculus", "assay": "Toxicity in BALB/c nu/nu mouse xenografted with human DMS53 cells assessed as change in organ weight at 8 mg/kg, iv administered for 5 days a week measured after 21 days", "assay_type": "organism-based, DMS-53", "set-up": "dose 8 mg/kg, route intravenous", "details": "in vivo, 504 h", "summary_of_the_method": "(§4)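 DMS-53 xenograft-bearing nude mice, treatment started at 100 mm3 tumour volume: iv tail-vein dosing in 30% propylene glycol/saline, 5 days/week for 21 days. Organs were weighed at sacrifice and compared with vehicle-control mice.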"}, "[6]": {"tested_on": "Mus musculus", "assay": "Toxicity in BALB/c nu/nu mouse xenografted with human DMS53 cells assessed as hepatocellular fibrosis at 4 mg/kg, iv administered for 5 days a week measured after 21 days by hematoxylin and eosin staining method", "assay_type": "organism-based, DMS-53", "set-up": "dose 4 mg/kg, route intravenous", "details": "in vivo, 504 h", "summary_of_the_method": "as §2"}, "[7]": {"tested_on": "Mus musculus", "assay": "Toxicity in BALB/c nu/nu mouse xenografted with human DMS53 cells assessed as change in lung weight at 20 mg/kg, po administered for 3 times a week measured after 20 days", "assay_type": "organism-based, DMS-53", "set-up": "dose 20 mg/kg, route oral", "details": "in vivo, 480 h", "summary_of_the_method": "(§5)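 Nude mice bearing DMS-53 xenografts gavaged 3 times/week for 20 days, vehicle 30% propylene glycol/saline, vehicle controls, n = 6-11 mice/condition. Sacrifice on day 20. Organ weights and hematological indices recorded. Spleen, kidney, liver, heart, lungs and brain examined histologically, hearts stained with Gomori Trichrome for fibrosis.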"}, "[8]": {"tested_on": "Mus musculus", "assay": "Toxicity in BALB/c nu/nu mouse xenografted with human DMS53 cells assessed as hepatocellular necrosis at 4 mg/kg, iv administered for 5 days a week measured after 21 days by hematoxylin and eosin staining method", "assay_type": "organism-based, DMS-53", "set-up": "dose 4 mg/kg, route intravenous", "details": "in vivo, 504 h", "summary_of_the_method": "as §2"}, "[9]": {"tested_on": "Mus musculus", "assay": "Toxicity in BALB/c nu/nu mouse xenografted with human DMS53 cells assessed as hepatocellular fibrosis at 8 mg/kg, iv administered for 5 days a week measured after 21 days by hematoxylin and eosin staining method", "assay_type": "organism-based, DMS-53", "set-up": "dose 8 mg/kg, route intravenous", "details": "in vivo, 504 h", "summary_of_the_method": "as §2"}, "[10]": {"tested_on": "Mus musculus", "assay": "Toxicity in BALB/c nu/nu mouse xenografted with human DMS53 cells assessed as change in body weight at 4 mg/kg, iv administered for 5 days a week measured after 21 days", "assay_type": "organism-based, DMS-53", "set-up": "dose 4 mg/kg, route intravenous", "details": "in vivo, 504 h", "summary_of_the_method": "as §1"}, "[11]": {"tested_on": "Mus musculus", "assay": "Toxicity in BALB/c nu/nu mouse xenografted with human DMS53 cells assessed as cardiac fibrosis at 10 mg/kg, po administered for 3 times a week measured after 20 days using Gomori Trichrome stain", "assay_type": "organism-based, Heart, DMS-53", "set-up": "dose 10 mg/kg, route oral", "details": "in vivo, 480 h", "summary_of_the_method": "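DMS-53 xenograft nude mice given oral gavage 3 times/week in 30% propylene glycol/saline for 20 days. Heart sections taken after 20 days were stained with Gomori Trichrome for fibrosis and viewed at 100×. Other organs were examined histologically.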"}, "[12]": {"tested_on": "Mus musculus", "assay": "Toxicity in BALB/c nu/nu mouse xenografted with human DMS53 cells assessed as change in lung weight at 7.5 mg/kg, po administered for 3 times a week measured after 20 days", "assay_type": "organism-based, DMS-53", "set-up": "dose 7.5 mg/kg, route oral", "details": "in vivo, 480 h", "summary_of_the_method": "as §5"}, "[13]": {"tested_on": "Mus musculus", "assay": "Toxicity in BALB/c nu/nu mouse xenografted with human DMS53 cells assessed as change in platelet count at 6 mg/kg, iv administered for 5 days a week measured after 21 days", "assay_type": "organism-based, DMS-53", "set-up": "dose 6 mg/kg, route intravenous", "details": "in vivo, 504 h", "summary_of_the_method": "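Nude mice carrying DMS-53 xenografts (treatment from 100 mm3) received iv tail-vein doses in 30% propylene glycol/saline, 5 days/week for 21 days. Hematological indices (RBC, hemoglobin, hematocrit, reticulocytes, WBC, platelets) were then compared with vehicle controls.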"}, "[14]": {"tested_on": "Mus musculus", "assay": "Toxicity in BALB/c nu/nu mouse xenografted with human DMS53 cells assessed as hepatocellular fibrosis at 6 mg/kg, iv administered for 5 days a week measured after 21 days by hematoxylin and eosin staining method", "assay_type": "organism-based, DMS-53", "set-up": "dose 6 mg/kg, route intravenous", "details": "in vivo, 504 h", "summary_of_the_method": "as §2"}, "[15]": {"tested_on": "Mus musculus", "assay": "Toxicity in human DMS53 cells xenografted BALB/c nu/nu mouse assessed as change in organ weight at 6 mg/kg, iv administered for 5 days a week measured after 21 days", "assay_type": "organism-based, DMS-53", "set-up": "dose 6 mg/kg, route intravenous", "details": "in vivo, 504 h", "summary_of_the_method": "as §4"}, "[16]": {"tested_on": "Mus musculus", "assay": "Toxicity in BALB/c nu/nu mouse xenografted with human DMS53 cells assessed as change in body weight at 6 mg/kg, iv administered for 5 days a week measured after 21 days", "assay_type": "organism-based, DMS-53", "set-up": "dose 6 mg/kg, route intravenous", "details": "in vivo, 504 h", "summary_of_the_method": "as §1"}, "[17]": {"tested_on": "Mus musculus", "assay": "Toxicity in BALB/c nu/nu mouse xenografted with human DMS53 cells assessed as change in hematocrit level at 7.5 mg/kg, po administered for 3 times a week measured after 20 days", "assay_type": "organism-based, DMS-53", "set-up": "dose 7.5 mg/kg, route oral", "details": "in vivo, 480 h", "summary_of_the_method": "as §5"}, "[18]": {"tested_on": "Mus musculus", "assay": "Toxicity in BALB/c nu/nu mouse xenografted with human DMS53 cells assessed as change in lung weight at 10 mg/kg, po administered for 3 times a week measured after 20 days", "assay_type": "organism-based, DMS-53", "set-up": "dose 10 mg/kg, route oral", "details": "in vivo, 480 h", "summary_of_the_method": "as §5"}, "[19]": {"tested_on": "Mus musculus", "assay": "Toxicity in BALB/c nu/nu mouse xenografted with human DMS53 cells assessed as hepatocellular necrosis at 6 mg/kg, iv administered for 5 days a week measured after 21 days by hematoxylin and eosin staining method", "assay_type": "organism-based, DMS-53", "set-up": "dose 6 mg/kg, route intravenous", "details": "in vivo, 504 h", "summary_of_the_method": "as §2"}, "[20]": {"tested_on": "Mus musculus", "assay": "Toxicity in BALB/c nu/nu mouse xenografted with human DMS53 cells assessed as cardiac fibrosis at 6 mg/kg, iv administered for 5 days a week measured after 21 days by […]", "assay_type": "organism-based, Heart, DMS-53", "set-up": "dose 6 mg/kg, route intravenous", "details": "in vivo, 504 h", "summary_of_the_method": "as §3"}, "[21]": {"tested_on": "Mus musculus", "assay": "Toxicity in BALB/c nu/nu mouse xenografted with human DMS53 cells assessed as change in RBC count at 3 mg/kg, iv administered for 5 days a week measured after 21 days", "assay_type": "organism-based, DMS-53", "set-up": "dose 3 mg/kg, route intravenous", "details": "in vivo, 504 h"}, "[22]": {"tested_on": "Mus musculus", "assay": "Toxicity in BALB/c nu/nu mouse xenografted with human DMS53 cells assessed as change in RBC count at 10 mg/kg, po administered for 3 times a week measured after 20 days", "assay_type": "organism-based, DMS-53", "set-up": "dose 10 mg/kg, route oral", "details": "in vivo, 480 h"}, "[23]": {"tested_on": "Mus musculus", "assay": "Cardiotoxicity in BALB/c nu/nu mouse xenografted with human DMS53 cells at 6 mg/kg, iv administered for 5 days a week measured after 21 days", "assay_type": "toxicity, organism-based, DMS-53", "set-up": "dose 6 mg/kg, route intravenous", "details": "in vivo, 504 h", "summary_of_the_method": "as §3"}}, "data": [{"smiles": "CN(C(=S)NN=C(c1ccccn1)c1ccccn1)C1CCCCC1.Cl", "values": [{"measurement": "Activity", "setting": "[1]", "value": "Non-toxic"}, {"measurement": "Activity", "setting": "[2]", "value": "Toxic"}, {"measurement": "Activity", "setting": "[3]", "value": "Non-toxic"}, {"measurement": "Activity", "setting": "[4]", "value": "Non-toxic"}, {"measurement": "Activity", "setting": "[5]", "value": "Toxic"}, {"measurement": "Activity", "setting": "[6]", "value": "Non-toxic"}, {"measurement": "Activity", "setting": "[7]", "value": "Non-toxic"}, {"measurement": "Activity", "setting": "[8]", "value": "Non-toxic"}, {"measurement": "Activity", "setting": "[9]", "value": "Non-toxic"}, {"measurement": "Activity", "setting": "[10]", "value": "Non-toxic"}, {"measurement": "Activity", "setting": "[11]", "value": "Non-toxic"}]}, {"smiles": "CCN(C)C(=S)NN=C(c1ccccn1)c1ccccn1.Cl", "values": [{"measurement": "Activity", "setting": "[12]", "value": "Non-toxic"}, {"measurement": "Activity", "setting": "[13]", "value": "Non-toxic"}, {"measurement": "Activity", "setting": "[14]", "value": "Non-toxic"}, {"measurement": "Activity", "setting": "[15]", "value": "Toxic"}, {"measurement": "Activity", "setting": "[16]", "value": "Non-toxic"}, {"measurement": "Activity", "setting": "[17]", "value": "Toxic"}, {"measurement": "Activity", "setting": "[18]", "value": "Toxic"}, {"measurement": "Activity", "setting": "[19]", "value": "Non-toxic"}, {"measurement": "Activity", "setting": "[20]", "value": "Non-toxic"}, {"measurement": "Activity", "setting": "[21]", "value": "Non-toxic"}, {"measurement": "Activity", "setting": "[22]", "value": "Toxic"}, {"measurement": "Activity", "setting": "[23]", "value": "Non-toxic"}, {"measurement": "Activity", "setting": "[11]", "value": "Non-toxic"}]}]}
